Data set [1] has as its system Brain. The data set is described as follows: Drug uptake in Sprague-Dawley rat brain at 300 mg/kg, po administered for 14 days followed by 7 day washout cycle measured on day 21. The class given is ADME, organism-based. As to conditions: in vivo; call rule not given here.
The next data set concerns Liver. Briefly: Drug metabolism in Sprague-Dawley rat liver assessed as salicylic acid formation at 300 mg/kg, po administered for 7 days measured 4 hrs post dose on day 7. The class given is ADME, organism-based. As to conditions: in vivo. In outline:
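Male Sprague Dawley rats, groups of 4, dosed orally at 300 mg/kg once daily for 14 days. Animals killed on days 1, 3, 7 and 14, with plasma, brain, epididymal fat, liver and muscle taken 4 hr after dosing. Parent, salicylic acid and salicyluric acid were measured.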

The subject of data set [2] is Brain. The data set is described as follows: Drug uptake in Sprague-Dawley rat brain at 300 mg/kg, po administered for 14 days measured 4 hrs post dose on day 1, 3, 7 and 14. The following applies: in vivo.
A short description of data set [3]: Cmax in Sprague-Dawley rat at 300 mg/kg, po measured up to 24 hrs post dose. The class given is ADME, organism-based. Details: dose 300 mg/kg, route oral. The following applies: in vivo. The essentials: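 Single oral dose of 300 mg/kg to Sprague Dawley rats. Plasma collected at 0, 0.5, 1, 2, 4, 8 and 24 hr. Analytes were the parent, the salicylate-linker and linker-DHA metabolites, salicylic acid and salicyluric acid; Cmax and AUClast derived.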

Data set [4] has as its target T1, Fatty-acid amide hydrolase 1 (Homo sapiens, UniProt O00519).
T1 sequence (O00519 whole entry): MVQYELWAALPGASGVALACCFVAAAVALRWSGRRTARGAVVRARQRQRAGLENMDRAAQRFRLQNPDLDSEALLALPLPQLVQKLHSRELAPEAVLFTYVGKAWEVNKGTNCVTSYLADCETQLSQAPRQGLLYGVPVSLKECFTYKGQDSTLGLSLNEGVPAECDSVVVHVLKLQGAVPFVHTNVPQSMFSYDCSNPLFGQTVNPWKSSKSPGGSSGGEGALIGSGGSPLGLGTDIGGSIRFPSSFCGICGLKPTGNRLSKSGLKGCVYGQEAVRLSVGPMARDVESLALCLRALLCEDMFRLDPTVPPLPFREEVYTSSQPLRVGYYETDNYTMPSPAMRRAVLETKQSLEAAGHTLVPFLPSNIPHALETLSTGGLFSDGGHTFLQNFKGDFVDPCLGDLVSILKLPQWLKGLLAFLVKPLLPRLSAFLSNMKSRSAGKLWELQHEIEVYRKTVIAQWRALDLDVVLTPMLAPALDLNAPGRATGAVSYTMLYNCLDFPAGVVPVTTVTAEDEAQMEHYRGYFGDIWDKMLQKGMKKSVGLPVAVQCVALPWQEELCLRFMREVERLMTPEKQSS
Briefly: Drug metabolism assessed as human recombinant N-terminal FLAG/C-terminal His-tagged FAAH1 (32 to 579 residues)-mediated compound hydrolysis by measuring release of EPA at 25 uM after 2 hrs by LC/MS-MS analysis in presence of PF-3845. The class given is ADME.

Data set [5] in a line: Cmax in portal vein cannulated Sprague-Dawley rat at 30 mg/kg, po measured up to 140 mins. It is filed as ADME, organism-based. Further details: dose 30 mg/kg, route oral. The following applies: portal vein blood. The essentials: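 Sprague Dawley rats surgically fitted with indwelling jugular vein and portal vein cannulas; oral dosing, then serial blood draws from both portal and jugular veins at 10, 20, 40 min and 1, 2, 4, 6 hr post dose; plasma analysed for parent and metabolites by LC/MS/MS.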

Data set [6] can be described thus: Drug uptake in Sprague-Dawley rat liver at 300 mg/kg, qd administered through oral gavage for 7 days measured 2 hrs post last dose by LC/MS/MS analysis. The class given is ADME, organism-based. The following applies: read-out: Drug uptake.
A short description of data set [7]: Plasma concentration in Sprague-Dawley rat at 300 mg/kg, qd administered through oral gavage for 7 days measured 2 hrs post last dose by LC/MS/MS analysis. It is filed as ADME, organism-based.
The target in data set [8] is T2, Sterol regulatory element-binding protein 2 (Homo sapiens) (UniProt Q12772).
T2 sequence (whole entry): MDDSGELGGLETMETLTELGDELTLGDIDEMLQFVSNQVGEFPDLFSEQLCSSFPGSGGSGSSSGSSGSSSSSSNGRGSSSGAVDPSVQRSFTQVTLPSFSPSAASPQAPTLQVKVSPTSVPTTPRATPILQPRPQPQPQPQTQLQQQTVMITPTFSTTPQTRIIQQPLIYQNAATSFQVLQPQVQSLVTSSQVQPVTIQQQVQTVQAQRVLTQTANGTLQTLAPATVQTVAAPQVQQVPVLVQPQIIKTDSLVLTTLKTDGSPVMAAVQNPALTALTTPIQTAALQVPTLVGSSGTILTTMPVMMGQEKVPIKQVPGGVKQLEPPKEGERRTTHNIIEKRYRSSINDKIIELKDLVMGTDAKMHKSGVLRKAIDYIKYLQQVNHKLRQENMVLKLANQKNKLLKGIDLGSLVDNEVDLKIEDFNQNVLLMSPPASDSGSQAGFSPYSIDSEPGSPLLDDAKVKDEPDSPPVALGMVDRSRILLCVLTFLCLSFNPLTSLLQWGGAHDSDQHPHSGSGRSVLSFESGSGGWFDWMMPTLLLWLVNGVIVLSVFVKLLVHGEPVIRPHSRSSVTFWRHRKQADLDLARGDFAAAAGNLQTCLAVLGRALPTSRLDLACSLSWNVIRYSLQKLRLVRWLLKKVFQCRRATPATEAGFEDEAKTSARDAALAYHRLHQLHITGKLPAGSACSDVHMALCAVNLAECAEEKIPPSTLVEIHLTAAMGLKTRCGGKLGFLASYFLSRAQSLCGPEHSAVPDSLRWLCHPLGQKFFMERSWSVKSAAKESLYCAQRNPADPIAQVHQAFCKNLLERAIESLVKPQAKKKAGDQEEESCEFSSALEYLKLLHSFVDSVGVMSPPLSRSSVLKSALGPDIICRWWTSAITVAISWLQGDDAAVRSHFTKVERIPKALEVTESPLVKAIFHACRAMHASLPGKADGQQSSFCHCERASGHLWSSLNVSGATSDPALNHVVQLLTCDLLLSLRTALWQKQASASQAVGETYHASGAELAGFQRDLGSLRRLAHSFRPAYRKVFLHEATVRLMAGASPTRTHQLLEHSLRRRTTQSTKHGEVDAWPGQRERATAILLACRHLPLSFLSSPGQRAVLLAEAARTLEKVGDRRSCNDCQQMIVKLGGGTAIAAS
The data set is described as follows: Inhibition of SREBP2 in human HepG2 cells assessed as downregulation of PCSK9 mRNA expression by RT-PCR analysis. It is filed as cell-based.

The test system of a further data set is Rattus norvegicus. The data set is described as follows: Cmax in Sprague-Dawley rat assessed as nicotinuric acid at 100 mg/kg, po administered as single dose measured up to 6 hrs post dose by LC/MS/MS analysis. Details: dose 100 mg/kg, route oral. The class given is ADME, organism-based. As to conditions: in vivo. In outline:
(§1)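 Single oral dose to Sprague Dawley rats; plasma collected at 0.25, 0.5, 1, 2, 4 and 6 hr; analytes in plasma quantified by LC/MS/MS.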

A further data set concerns Plasma. The data set is described as follows: Metabolic stability in beagle dog plasma at 5 uM up to 2 hrs by LC-MS-MS analysis. The class given is ADME, cell-free, Canis lupus familiaris. In outline:
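Plasma from each species diluted to 50% with 0.05 M PBS pH 7.4 and prewarmed to 37 °C; compound added at 5 µM final (from DMSO stock diluted in MeOH); triplicate incubations at 37 °C, sampled at 0, 30, 60, 120 min, quenched with acetonitrile containing internal standard, centrifuged, analysed by LC/MS/MS.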

Data set [9] is described as follows: AUClast in Sprague-Dawley rat at 100 mg/kg, po administered as single dose measured up to 6 hrs post dose by LC/MS/MS analysis. The class given is ADME, organism-based. Details: dose 100 mg/kg, time < 6 hr, route oral. As to conditions: in vivo. In outline: as §1

In the case of `CC/C=C\C/C=C\C/C=C\C/C=C\C/C=C\C/C=C\CCC(=O)NCCNC(=O)c1ccccc1O` [EDASALONEXENT], the Drug uptake entry in the data set on Brain [1] and in the data set on Brain [2] was “Not Active” throughout. Also, in the data set on Liver, the Drug metabolism turned out to be 235.91 ng/g. Further, in [3], the highest concentration (Cmax) was 477 ng/mL.

As to `CC/C=C\C/C=C\C/C=C\C/C=C\C/C=C\CCCC(=O)NCCNC(=O)c1cccnc1`, the Drug metabolism entry in data set [4] is “metabolite_notdetected”. In addition, the Cmax amounted to 418 ng/mL in [5] and 1131 ng/mL in the data set on Rattus norvegicus. Also, the concentration at 2 h turned out to be 7.5 ng/g in [6] and 13 ng/mL in [7]. Also, in [8], the inhibition result is “Dose-dependent effect”. In the data set on Plasma, the Stability entry is “Stable”. The exposure AUC(0-t) at 6 h in data set [9] is 172 ng·h/mL.

Values taken from ChEMBL document CHEMBL3785029, “Synthesis and Characterization of Fatty Acid Conjugates of Niacin and Salicylic Acid” (J Med Chem, 2016).
